The text below walks through data of ChEMBL document CHEMBL1149108, “Arecoline tripeptide inhibitors of proteasome” (J Med Chem, 2004).

In data set [1] the target is Proteasome. The experiment in a line: Inhibitory activity was evaluated against chymotrypsin-like enzyme. It counts as subcellular. The gist of the method:
(§1)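 Proteasome partially purified from lymphoblastoid cell lines, affinity-purified and dialysed against 25 mM Tris-HCl pH 7.5. Enzyme untreated or pretreated with 0.01-20 µM compound, then incubated 30 min at 37 °C in activity buffer with fluorogenic substrate: Suc-LLVY-AMC for chymotrypsin-like, Boc-LRR-AMC for trypsin-like. Fluorescence read at ex 360/em 465 nm; IC50 derived.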

Data set [2] has as its target Proteasome. The data set is described as follows: Inhibitory activity was evaluated against trypsin-like (proteasome) enzyme. It counts as subcellular. The gist of the method: as §1
Data set [3] relates to Proteasome. The experiment in a line: Inhibitory activity was evaluated against postacid PGPH active site. The class given is subcellular. The gist of the method:
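Postacidic (PGPH) activity measured with Ac-YVAD-AMC on partially purified, affinity-purified lymphoblastoid proteasome in 25 mM Tris-HCl pH 7.5. Enzyme untreated or pretreated with 0.01-20 µM compound, then substrate added for 30 min at 37 °C in activity buffer. Fluorescence read at ex 360/em 465 nm; IC50 calculated.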

A short description of data set [4]: Half-life in culture medium was determined. The class given is ADME. The gist of the method:
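Compound (stock 10 mg/mL in acetonitrile/H2O 1:1) added to RPMI containing 20% FCS and incubated at 37 °C for up to 2 days. Ethanol added to stop the reaction, then centrifugation and RP-HPLC of the supernatant. Half-life taken from least-squares linear regression of log inhibitor concentration versus time, at least five points.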

A short description of data set [5]: Half-life in human plasma was determined. It counts as ADME. The gist of the method: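 Compound incubated with human plasma (0.6 mL in 1.5 mL total) in 10 mM Tris-HCl pH 7.5 at 37 °C for up to 360 min. Ethanol added to stop the reaction, then centrifugation and RP-HPLC of the supernatant. Half-life taken from least-squares regression of log concentration versus time, minimum five points.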

Non-standard residues stand in square brackets, D forms with d. Residues, ends and D or L forms follow the SMILES beside them. ξ: configuration not given here. *: point of attachment. Fmoc = O=C(OCC1c2ccccc2-c2ccccc21)*; Cbz = O=C(OCc1ccccc1)*; ξNle = CCCCC(N)C(=O)O; NHBn = c1ccc(CN*)cc1 Bounds are passed on as bounds.

On to `CC(C)C[C@H](NC(=O)OCc1ccccc1)C(=O)N[C@@H](CC(C)C)C(=O)N[C@@H](CC(C)C)C(=O)NCc1ccccc1` (HELM PEPTIDE1{[O=C(OCc1ccccc1)[*:2]].L.L.L.[c1ccc(CN[*:1])cc1]}$$$$V2.0), for which the IC50 (usually the concentration that inhibits the measured activity by half) in data set [1] was 9.51 µM; in data set [2] it was 8.93 µM; in data set [3], over 20 µM.
Turning to `CCCCC(NC(=O)OCc1ccccc1)C(=O)N[C@@H](CO)C(=O)N[C@@H](CC(C)C)C(=O)NCc1ccccc1` (stereo partly drawn) (Cbz-[ξNle]-Ser-Leu-NHBn), the values for the IC50 in data set [1], in data set [2] and in data set [3] were over 20 µM, 18.2 µM and over 20 µM, respectively.
For `CC(C)C[C@H](NC(=O)[C@H](CO)NC(=O)[C@@H](NC(=O)OCC1c2ccccc2-c2ccccc21)C(C)C)C(=O)NCc1ccccc1` (HELM PEPTIDE1{[O=C(OCC1c2ccccc2-c2ccccc21)[*:2]].V.S.L.[c1ccc(CN[*:1])cc1]}$$$$V2.0), the IC50 in data set [1] is 5.91 µM; in data set [2], 13.6 µM; in data set [3], over 20 µM.
For `CC(C)C[C@H](NC(=O)[C@H](CO)NC(=O)[C@@H](NC(=O)C1=CCCNC1)C(C)C)C(=O)NCc1ccccc1`, the half-life in data set [4] and in data set [5] was over 360 min in each case. Besides, the concentration for half-maximal inhibition (IC50) in data set [1] was 0.52 µM; in data set [2] it was 2.16 µM; in data set [3] it was over 20 µM.
`CC(C)C[C@H](NC(=O)C1=CCCNC1)C(=O)N[C@@H](CC(C)C)C(=O)N[C@@H](CC(C)C)C(=O)NCc1ccccc1`: the figures for the half-life in data set [4] and in data set [5] were over 360 min and 295 min, respectively. The IC50 in data set [1] was 1.41 µM; in data set [2] it was 2.57 µM; in data set [3] it was over 20 µM.
`CC[C@H](C)[C@H](NC(=O)OCC1c2ccccc2-c2ccccc21)C(=O)N[C@@H](CO)C(=O)N[C@@H](CC(C)C)C(=O)NCc1ccccc1` (HELM PEPTIDE1{[O=C(OCC1c2ccccc2-c2ccccc21)[*:2]].I.S.L.[c1ccc(CN[*:1])cc1]}$$$$V2.0): the IC50 in data set [1], in data set [2] and in data set [3] was over 20 µM throughout.
Take `CC[C@H](C)[C@H](NC(=O)OCc1ccccc1)C(=O)N[C@@H](CO)C(=O)N[C@@H](CC(C)C)C(=O)NCc1ccccc1` (HELM PEPTIDE1{[O=C(OCc1ccccc1)[*:2]].I.S.L.[c1ccc(CN[*:1])cc1]}$$$$V2.0): the 50% inhibitory concentration (IC50) in data set [1], in data set [2] and in data set [3] was over 20 µM each time.
For the molecule `CC(C)C[C@H](NC(=O)[C@H](CO)NC(=O)[C@H](C)NC(=O)OCC1c2ccccc2-c2ccccc21)C(=O)NCc1ccccc1` (HELM PEPTIDE1{[O=C(OCC1c2ccccc2-c2ccccc21)[*:2]].A.S.L.[c1ccc(CN[*:1])cc1]}$$$$V2.0), the IC50 in data set [1], in data set [2] and in data set [3] was over 20 µM in each case.
With `CC(C)C[C@H](NC(=O)[C@H](CO)NC(=O)[C@@H]1CCCN1C(=O)OCC1c2ccccc2-c2ccccc21)C(=O)NCc1ccccc1` (HELM PEPTIDE1{[O=C(OCC1c2ccccc2-c2ccccc21)[*:2]].P.S.L.[c1ccc(CN[*:1])cc1]}$$$$V2.0), the IC50 in data set [1], in data set [2] and in data set [3] was over 20 µM in each case.
On to `CC(C)C[C@H](NC(=O)[C@H](CO)NC(=O)[C@H](C)NC(=O)OCc1ccccc1)C(=O)NCc1ccccc1` (HELM PEPTIDE1{[O=C(OCc1ccccc1)[*:2]].A.S.L.[c1ccc(CN[*:1])cc1]}$$$$V2.0), for which the IC50 in data set [1], in data set [2] and in data set [3] was over 20 µM each time.
Regarding `CC(C)C[C@H](NC(=O)[C@H](CO)NC(=O)[C@H](Cc1ccccc1)NC(=O)C1=CCCNC1)C(=O)NCc1ccccc1`, the half-life in data set [4] and in data set [5] was over 360 min throughout. Also, the IC50 in data set [1] was 1.23 µM; in data set [2] it was 2.93 µM; in data set [3] it was over 20 µM.
For the molecule `CC(C)C[C@H](NC(=O)[C@H](CO)NC(=O)[C@@H](NC(=O)OCc1ccccc1)C(C)C)C(=O)NCc1ccccc1` (HELM PEPTIDE1{[O=C(OCc1ccccc1)[*:2]].V.S.L.[c1ccc(CN[*:1])cc1]}$$$$V2.0), the IC50 in data set [1] is 3.73 µM; in data set [2] it was 9.46 µM; in data set [3], over 20 µM.
Take `CC(C)C[C@H](NC(=O)OCc1ccccc1)C(=O)N[C@@H](CO)C(=O)N[C@@H](CC(C)C)C(=O)NCc1ccccc1` (HELM PEPTIDE1{[O=C(OCc1ccccc1)[*:2]].L.S.L.[c1ccc(CN[*:1])cc1]}$$$$V2.0): the concentration for half-maximal inhibition (IC50) in data set [1] is over 20 µM; in data set [2], 15.8 µM; in data set [3], over 20 µM.
For the molecule `CC(C)C[C@H](NC(=O)OCC1c2ccccc2-c2ccccc21)C(=O)N[C@@H](CO)C(=O)N[C@@H](CC(C)C)C(=O)NCc1ccccc1` (HELM PEPTIDE1{[O=C(OCC1c2ccccc2-c2ccccc21)[*:2]].L.S.L.[c1ccc(CN[*:1])cc1]}$$$$V2.0), the half-inhibitory concentration (IC50) in data set [1], in data set [2] and in data set [3] was over 20 µM in each case.
As to `CC(C)C[C@H](NC(=O)OCC1c2ccccc2-c2ccccc21)C(=O)N[C@@H](CC(C)C)C(=O)N[C@@H](CC(C)C)C(=O)NCc1ccccc1` (HELM PEPTIDE1{[O=C(OCC1c2ccccc2-c2ccccc21)[*:2]].L.L.L.[c1ccc(CN[*:1])cc1]}$$$$V2.0), the concentration for half-maximal inhibition (IC50) is 12.2 µM in data set [1], 10.7 µM in data set [2] and over 20 µM in data set [3].
As for `CCCCC(NC(=O)OCC1c2ccccc2-c2ccccc21)C(=O)N[C@@H](CO)C(=O)N[C@@H](CC(C)C)C(=O)NCc1ccccc1` (stereo partly drawn) (Fmoc-[ξNle]-Ser-Leu-NHBn), the half-inhibitory concentration (IC50) in data set [1], in data set [2] and in data set [3] was over 20 µM in each case.
With `CC(C)C[C@H](NC(=O)[C@H](CO)NC(=O)[C@H](Cc1ccccc1)NC(=O)OCc1ccccc1)C(=O)NCc1ccccc1`, the figures for the half-maximal inhibitory concentration (IC50) in data set [1], in data set [2] and in data set [3] were 2.18 µM, 4.82 µM and 17.6 µM, respectively.
Turning to `CC(C)C[C@H](NC(=O)[C@H](CO)NC(=O)[C@H](Cc1ccccc1)NC(=O)OCC1c2ccccc2-c2ccccc21)C(=O)NCc1ccccc1`, the half-inhibitory concentration (IC50) in data set [1] was 11 µM; in data set [2], 12.9 µM; in data set [3], 19.1 µM.
